Experimental findings from ChEMBL document CHEMBL1250546, “Synthesis of non-purine analogs of 6-aryl-9-benzylpurines, and their antimycobacterial activities. Compounds modified in the imidazole ring” (Bioorg Med Chem, 2010) are described below.

Converted amounts (≈) assume the structure as drawn. Where only a bound is given, the exact number is not on record here.

The subject of one assay is Vero. Kind of assay: Cytotoxicity against african green monkey Vero cells. In kind it is cell-based. The following applies: Chlorocebus sabaeus. An outline of the steps: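 Mammalian-cell toxicity was measured in VERO cells and expressed as EC₅₀.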
Assay [1] can be described thus: Selectivity index, ratio of EC50 for african green monkey Vero cells to MIC for Mycobacterium tuberculosis H37Rv ATCC 27294. In kind it is functional.
The subject of the next assay is Staphylococcus aureus. Kind of assay: Antibacterial activity against Staphylococcus aureus. In kind it is functional.
For assay [2], the system named is Mycobacterium tuberculosis. Kind of assay: Antibacterial activity against Mycobacterium tuberculosis H37Rv ATCC 27294 after 7 days by microplate alamar blue assay. In kind it is functional. The following applies: H37Rv ATCC 27294, 168 h. The procedure, abridged: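 Microplate alamar blue assay in 7H12 medium against M. tuberculosis H37Rv ATCC 27294 and against rifampicin-, isoniazid-, streptomycin- and kanamycin-resistant Mtb strains. Bacteria were incubated with test samples for 7 days, then fluorescence was read. MIC is the lowest concentration giving at least a 90% fluorescence reduction relative to untreated controls.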
(The colour change of resazurin is a common sign of viable cells or microbes.)

In a further assay the test system is Escherichia coli. The experiment in a line: Antibacterial activity against Escherichia coli. In kind it is functional.
Assay [3] relates to Mycobacterium tuberculosis. The experiment in a line: Antibacterial activity against Mycobacterium tuberculosis. In kind it is functional.

Usually EC50 stands for the concentration that produces a half-maximal response. A word on the MIC: it is the smallest concentration in the dilution series that meets the test's criterion for growth inhibition. As for `COc1ccc(Cn2nnc3c(-c4ccco4)ncnc32)cc1`, the EC50 with Vero is above 130 µM. Moreover, in assay [1], the “Selectivity Index” value was above 54. Besides, the MIC in the assay on Staphylococcus aureus was above 32 µg/mL; in assay [2], 2.4 µM (≈ 0.738 µg/mL); in the assay on Escherichia coli, above 90 µg/mL.
The matching figures for `COc1ccc(Cn2ncc3c(-c4ccco4)ncnc32)cc1`: above 327 µM, above 91, above 32 µg/mL, 3.6 µM (≈ 1.1 µg/mL) and above 90 µg/mL.
The matching figures for `COc1ccc(Cn2ccc3c(-c4ccco4)ncnc32)cc1`: above 131 µM, above 756, above 32 µg/mL, 0.16 µM (≈ 0.0489 µg/mL) and above 90 µg/mL.
In the assay on Vero, `COc1ccc(Cn2ccc3c(-c4cccs4)ncnc32)cc1` had an EC50 of 40 µM. Further, in assay [1], the “Selectivity Index” value amounted to 114. This molecule also gave an MIC in assay [2] of 0.35 µM (≈ 0.112 µg/mL).
As for `COc1ccc(Cn2ccc3c(-c4ccco4)nc(Cl)nc32)cc1`, in the assay on Vero, the EC50 came out at 85 µM. The “Selectivity Index” value in assay [1] worked out at 1063. In addition, the MIC against Staphylococcus aureus was above 32 µg/mL; in assay [2] it was 0.08 µM (≈ 0.0272 µg/mL); with Escherichia coli it was above 90 µg/mL.
`COc1ccc(Cn2ccc3c(-c4cccs4)nc(Cl)nc32)cc1` yielded an EC50 with Vero of 76 µM. The “Selectivity Index” value in assay [1] stood at 691. Also, 0.11 µM (≈ 0.0391 µg/mL) was the least that counted as inhibitory in assay [2] (MIC).
As to `COc1ccc(Cn2ccc3c(-c4ccco4)nc(OC)nc32)cc1`, the EC50 in the assay with Vero is 45 µM. Besides, in assay [1], the “Selectivity Index” value worked out at 205. The molecule further yielded an MIC in assay [2] of 0.22 µM (≈ 0.0738 µg/mL).
Turning to `COc1ccc(C(=O)c2cn(C)c3c(-c4ccco4)ncnc23)cc1`, the MIC is above 32 µg/mL in the assay with Staphylococcus aureus, 192 µM (≈ 64 µg/mL) in assay [2] and above 90 µg/mL against Escherichia coli.
As for `COc1ccc(C(=O)c2c[nH]c3c(-c4ccco4)ncnc23)cc1`, the MIC against Staphylococcus aureus was above 32 µg/mL; in assay [2], above 300 µM; against Escherichia coli, above 90 µg/mL.
As for `COc1ccc(Cc2cn(C)c3c(-c4ccco4)ncnc23)cc1`, the MIC against Staphylococcus aureus is above 32 µg/mL; in assay [2], 97 µM (≈ 31 µg/mL); in the assay on Escherichia coli, above 90 µg/mL.
In the case of `COc1ccc(Cn2cnc3c(-c4cccs4)nc(Cl)nc32)cc1`, the lowest concentration to inhibit growth in assay [3] (MIC) was 0.78 µg/mL (≈ 2.19 µM).
In the assay on Vero, `COc1ccc(Cn2cnc3c(-c4ccco4)ncnc32)cc1` returned an EC50 above 206 µM. Further, the MIC stood at 1.65 µg/mL (≈ 5.39 µM) in assay [3] and 2.1 µM (≈ 0.643 µg/mL) in assay [2]. In assay [1], the “Selectivity Index” value is listed as above 98.
On to `COc1ccc(Cn2cnc3c(-c4ccco4)nc(Cl)nc32)cc1`, for which, in the assay with Vero, the EC50 is above 117 µM. In addition, the MIC in assay [3] worked out at 0.39 µg/mL (≈ 1.14 µM); in assay [2], 0.36 µM (≈ 0.123 µg/mL). Further, the “Selectivity Index” value in assay [1] is on record as above 325.
On to `CO[C@H]1/C=C/O[C@@]2(C)Oc3c(C)c(O)c4c(O)c(c(/C=N/N5CCN(C)CC5)c(O)c4c3C2=O)NC(=O)/C(C)=C\C=C\[C@H](C)[C@H](O)[C@@H](C)[C@@H](O)[C@@H](C)[C@H](OC(C)=O)[C@@H]1C` [RIFAMPIN], for which the MIC in assay [3] was 0.25 µg/mL (≈ 0.304 µM).
